Measured values as given in the RNAGym collection of RNA variant scans (doi:10.1038/s41586-018-0170-7).

B1: tRNA (parent)
chain: GUUCCGUUGGCGUAAUGGUAACGCGUCUCCCUCCUAAGGAGAAGACUGCGGGUUCGAGUCCCGUACGGAACG

Variants of: B1
Assay: yeast fitness, log relative to wild type (ln ratio); higher = fitter; tRNA-Arg(CCU), competitive growth, 37 C, 1 M NaCl
In short: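 Two independent transformations put a combinatorial tRNA-Arg(CCU) variant library on a HIS3 centromeric plasmid into BY4742 lacking the chromosomal gene. Pools were grown in SC-HIS at 30 °C for 4 generations, then in SC-HIS 1M NaCl at 37 °C for ~6.5 generations (~26.5 h), with three outputs taken per input. Fitness compares a genotype's generations with the wild type's as a natural log ratio. Those generations are OD-scaled log2 output/input frequencies, inverse-variance weighted across replicates, from 125 bp paired-end Illumina counts.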

Variant | yeast fitness (ln)
A43C C66A A69G A70U | -0.153
G1A C46U A70G C71U | -0.0168
G6A A43C C46U A70G | -0.0876
C27U A43C A70U | -0.185
G1A U2G G6U C46U A69G C71U | -0.3
G1A U2C G6U C27U A43C C46U C66U A69G A70U C71U | -0.398
C71U | -0.00399
G1A U2C G6U C27U C46U C66A A70U C71U | -0.264
G1A G6A C66A C71U | -0.0846
G6U A43C C66A A70G C71U | -0.177
G1A U2C C27U A70G | -0.0624
U2G C27U A43C C46U C66U A70G | -0.161
U2G G6U A43C C66A A69G A70U | -0.185
A43C A69G A70G C71U | -0.0742
C27U A43C A69G | -0.0699
G6U C27U A43C C71U | -0.281
U2G G6U C27U A43C A69G | -0.268
G6A C27U | -0.0758
U2C G6U C46U C66U A69G A70G | -0.066
U2C A43C C66U A69G A70U C71U | -0.605
U2G A43C C66U A70G C71U | -0.22

Variant | yeast fitness (ln)
G1A U2G A69G C71U | -0.135
G6A C27U A70U C71U | -0.227
U2G G6U C27U A43C C66U A69G A70G | -0.39
U2G G6A C27U C66U A69G A70G | -0.243
G1A G6A C46U C66A C71U | -0.258
G1A U2G G6U A43C C46U C66A A70G C71U | -0.153
G1A G6U C27U A43C C66A C71U | -0.498
G1A U2C C46U C66A A70G C71U | -0.124
G1A U2G G6A C66A A70U | -0.0697
G1A U2C C27U A43C C46U C66U A70G | -0.0953
U2C G6A C46U A70G | 0.00625
G6A C27U A43C C66A A70G | -0.337
G1A U2C A43C A69G A70G C71U | -0.0094
C46U C66U A69G A70G C71U | -0.084
G1A U2G G6U C66A A69G A70G C71U | -0.325
U2G G6U C46U A69G A70G | -0.109
U2G C27U C46U C66U A69G | -0.211
G6A C27U A43C C46U C66A A70U | -0.193
U2G G6A C27U A43C C66A A69G A70U | -0.301
U2G G6U C27U C46U | -0.1
U2G G6U C46U A69G | -0.157

Variant | yeast fitness (ln)
U2G G6A C27U C46U C66A A69G A70U | -0.134
G1A C27U C46U C66U A69G A70G | -0.251
G1A U2G G6A A43C C46U C66U | -0.23
G1A U2G G6U C27U A43C C46U C66U A69G A70U C71U | -0.434
G6A C27U A43C A69G C71U | -0.353
G6A A43C C46U C66U C71U | -0.12
G1A U2G C27U C46U C66U C71U | -0.21
C27U C66A A70G | -0.0873
G1A G6U C66A A70G C71U | -0.0373
U2G G6A A43C C46U C66A A69G A70U C71U | -0.381
U2C A70U C71U | -0.0765
U2C A43C C46U A69G | -0.182
U2C C66U A69G A70U | -0.0622
G1A G6A C27U A43C C66U C71U | -0.505
G1A U2G C27U A43C C46U C66U A69G A70G C71U | -0.3
U2G G6U A43C C66U C71U | -0.405
G1A U2C C27U C46U A69G A70G C71U | -0.0376
G1A C27U C46U C66A A69G A70U | -0.179
U2G G6U A43C C66U A70U C71U | -0.464
G1A U2G C66A A70G C71U | -0.191
U2G C27U C66A A70U C71U | -0.195

Variant | yeast fitness (ln)
G1A C27U C46U C66U A70G C71U | -0.223
U2G C66U C71U | -0.181
U2G A43C C46U A70U C71U | -0.0246
U2C C66U C71U | -0.0912
G6U C27U A43C C46U C71U | -0.254
G1A G6A A43C C46U C66U A70U C71U | -0.331
U2G A43C C46U C66U | -0.14
G1A C27U C46U A69G A70U C71U | -0.301
G6A C27U A43C C46U | -0.084
U2C G6U A43C C46U C66U A70U | -0.123
G1A U2G C46U C66U A70U C71U | -0.185
U2C C27U C46U A70U | -0.0474
G6A A43C C66U A69G | -0.109
G1A C46U C66A A69G A70U C71U | -0.331
U2C G6U C27U A43C C46U C66A A70G | -0.0237
G1A G6U A43C C46U A69G C71U | -0.263
U2C G6A A43C C66U A70G C71U | -0.0302
U2C G6U C46U A69G A70G C71U | -0.236
G1A G6A A69G A70G C71U | -0.178
G1A U2C G6U A43C C46U A70U C71U | -0.144
